According to ChEMBL document CHEMBL1122379, “Design of anticandidal agents: synthesis and biological properties of analogues of polyoxin L” (J Med Chem, 1983):

Columns and labels:
[1] = tested on: Candida albicans; assay: (§1) Concentration at which 50% of the cells incubated, were not able to form colonies when replated.; format: ADME, organism-based; conditions: read-out: Viability
Summary of the method: (§2)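 C. albicans H-317 grown at 37 °C with stirring in yeast nitrogen base with 0.5% isoleucine and 5.0% glucose, harvested at early log phase. Cells were exposed at 1×10^6 cells/mL to twofold serial drug dilutions and incubated 48 h at 37 °C in a humid chamber. Wells were plated on potato dextrose agar for 2 days at 37 °C. Viability was taken as colonies versus hemocytometer counts.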

[2] = tested on: Candida albicans; assay: Minimum effective concentration is the lowest concentration at which some (5%) morphologically abnormal cells were observed under microscopic examination.; format: functional; conditions: read-out: MEC
Summary of the method: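 C. albicans H-317 (clinical isolate) grown at 37 °C in yeast nitrogen base with 0.5% isoleucine and 5.0% glucose, harvested at early log phase, washed. Twofold serial dilutions in yeast nitrogen base, 1×10^6 cells/mL per well, 48 h at 37 °C in humid chamber with slight agitation; wells examined microscopically for lowest concentration giving ~5% abnormal cells.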

[3] = target: Chitin synthase 1 (Candida albicans) (UniProt P23316); assay: Inhibitory activity against chitin synthetase from Candida albicans H-317; format: functional
Chain of Chitin synthase 1 (Candida albicans) (P23316 whole entry, looked up): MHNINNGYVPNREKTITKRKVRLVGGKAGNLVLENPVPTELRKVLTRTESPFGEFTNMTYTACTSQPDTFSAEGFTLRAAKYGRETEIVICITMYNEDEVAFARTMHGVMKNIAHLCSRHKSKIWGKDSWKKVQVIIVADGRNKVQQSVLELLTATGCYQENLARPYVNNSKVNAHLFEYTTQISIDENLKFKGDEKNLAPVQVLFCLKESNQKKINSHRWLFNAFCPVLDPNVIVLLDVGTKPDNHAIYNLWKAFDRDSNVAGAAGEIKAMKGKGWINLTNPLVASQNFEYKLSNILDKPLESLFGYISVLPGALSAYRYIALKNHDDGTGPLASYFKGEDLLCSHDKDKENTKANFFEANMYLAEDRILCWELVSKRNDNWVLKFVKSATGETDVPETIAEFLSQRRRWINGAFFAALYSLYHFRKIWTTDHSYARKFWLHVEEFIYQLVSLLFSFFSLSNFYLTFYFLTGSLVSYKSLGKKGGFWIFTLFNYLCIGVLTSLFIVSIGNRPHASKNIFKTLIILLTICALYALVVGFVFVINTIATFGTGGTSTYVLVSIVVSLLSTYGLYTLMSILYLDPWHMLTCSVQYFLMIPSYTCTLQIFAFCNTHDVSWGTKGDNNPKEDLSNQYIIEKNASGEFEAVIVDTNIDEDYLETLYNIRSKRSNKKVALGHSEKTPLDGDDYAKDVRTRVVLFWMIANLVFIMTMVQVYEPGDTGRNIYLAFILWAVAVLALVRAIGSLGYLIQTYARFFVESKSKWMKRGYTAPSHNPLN
Summary of the method: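 Mixed membrane fraction of C. albicans H-317 (5.17 mg protein/mL stock), trypsin-activated 10 min at 37 °C with ATP in imidazole buffer pH 6.5; trypsin inhibitor, GlcNAc and UDP-[14C]GlcNAc then added with inhibitor at 10^-3 to 10^-6 M. Aliquots taken at 5–60 min, acid/ethanol-precipitated chitin filtered and scintillation-counted; ID50 = concentration giving half of initial velocity from dose-response curves.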

[4] = tested on: Candida albicans; assay: as §1; format: functional; summary of the method: as §2

ID50 [3]	SMILES	LC50 [1]	minimal effective concentration [2]	Viability [4]
1.7 µM	N[C@@H](Cc1c[nH]c2ccccc12)C(=O)NC(C(=O)O)[C@H]1O[C@@H](n2ccc(=O)[nH]c2=O)[C@H](O)[C@@H]1O (some centres undefined)		130 µM	>8 mM
3.8 µM	NC(CCc1ccccc1)C(=O)NC(C(=O)O)[C@H]1O[C@@H](n2ccc(=O)[nH]c2=O)[C@H](O)[C@@H]1O (some centres undefined)		60 µM	>8 mM
16 µM	NC(Cc1ccc(Oc2ccc(O)cc2)cc1)C(=O)NC(C(=O)O)[C@H]1O[C@@H](n2ccc(=O)[nH]c2=O)[C@H](O)[C@@H]1O (some centres undefined)		2000 µM	4 mM
> 100 µM	NC(C(=O)O)[C@H]1O[C@@H](n2ccc(=O)[nH]c2=O)[C@H](O)[C@@H]1O (some centres undefined)		8000 µM	>8 mM
14 µM	CCCCC(N)C(=O)NC(C(=O)O)[C@H]1O[C@@H](n2ccc(=O)[nH]c2=O)[C@H](O)[C@@H]1O (some centres undefined)		170 µM	4 mM
68 µM	NC(=O)NCCCC(N)C(=O)N[C@@H](C(=O)O)[C@H]1O[C@@H](n2ccc(=O)[nH]c2=O)[C@H](O)[C@@H]1O (some centres undefined)		500 µM	>8 mM

SMILES	ID50 [3]	LC50 [1]	minimal effective concentration [2]	Viability [4]
NC(Cc1ccc(O)cc1)C(=O)NC(C(=O)O)[C@H]1O[C@@H](n2ccc(=O)[nH]c2=O)[C@H](O)[C@@H]1O (some centres undefined)	4.9 µM	> 8000 µM	8000 µM	
NC(=O)OCC(O)C(O)C(N)C(=O)NC(C(=O)O)[C@H]1O[C@@H](n2cc(C(=O)O)c(=O)[nH]c2=O)[C@H](O)[C@@H]1O (some centres undefined)	1.8 µM		2 µM	1 mM
